Assay results as given in ChEMBL document CHEMBL1146595, “Constituents from the leaves of Phellodendron amurense var. wilsonii and their bioactivity” (J Nat Prod, 2003).

How the values were obtained:
[1] = tested on: Radical scavenging activity; experiment: Antioxidant activity assessed as DPPH free radical scavenging activity at 250 uM; format: functional
How it was run: (§1)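 Radical-scavenging assay run by previously reported methods. Percent inhibition was recorded after a 30 min incubation.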

[2] = molecular target: T1, Tyrosinase (Homo sapiens) (UniProt P14679); experiment: Inhibition of tyrosinase at 333 uM
T1 sequence (whole entry): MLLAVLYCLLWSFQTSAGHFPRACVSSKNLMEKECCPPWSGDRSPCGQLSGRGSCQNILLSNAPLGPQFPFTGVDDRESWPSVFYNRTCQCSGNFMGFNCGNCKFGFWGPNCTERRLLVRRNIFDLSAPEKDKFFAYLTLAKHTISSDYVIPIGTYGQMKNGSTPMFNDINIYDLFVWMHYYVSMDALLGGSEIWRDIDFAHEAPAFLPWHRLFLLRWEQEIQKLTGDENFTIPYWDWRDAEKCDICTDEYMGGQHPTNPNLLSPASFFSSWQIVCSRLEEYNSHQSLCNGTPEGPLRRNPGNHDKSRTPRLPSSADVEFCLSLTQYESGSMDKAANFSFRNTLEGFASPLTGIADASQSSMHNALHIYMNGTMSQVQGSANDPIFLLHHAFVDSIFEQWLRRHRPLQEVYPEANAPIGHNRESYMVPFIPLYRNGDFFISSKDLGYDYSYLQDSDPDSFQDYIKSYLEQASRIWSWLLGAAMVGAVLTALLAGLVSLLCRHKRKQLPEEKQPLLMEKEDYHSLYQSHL

[3] = tested on: Radical scavenging activity; experiment: Antioxidant activity assessed as DPPH free radical scavenging activity; format: functional; how it was run: as §1

Molecule | inhibition [1] [%] | inhibition [2] [%] | IC50 [3] [µM]
CC(C)=CCc1c(O)cc(O)c2c1O[C@@H](c1ccc(O)cc1)[C@@H](O)C2=O | 20.9 |  | 
CC1(C)O[C@H]2CC(=O)OC[C@]23[C@H]2CC[C@@]4(C)[C@H](c5ccoc5)OC(=O)[C@H]5O[C@]54[C@]2(C)C(=O)C[C@@H]13 |  | 3.6 | 
O=c1c(O[C@@H]2O[C@H](CO)[C@@H](O)[C@H](O)[C@H]2O)c(-c2ccc(O)c(O)c2)oc2cc(O)cc(O)c12 [ISOQUERCETIN] |  |  | 32.2
O=c1c(O[C@@H]2O[C@H](CO)[C@H](O)[C@H](O)[C@H]2O)c(-c2ccc(O)cc2)oc2cc(O)cc(O)c12 | 4.5 |  | 
C=C(C)[C@@H]1CC[C@]2(C)CC[C@]3(C)[C@H](CC[C@@H]4[C@@]5(C)CCC(=O)C(C)(C)[C@@H]5CC[C@]43C)[C@@H]12 |  | -2.4 | 
CC(C)=CCc1c(O[C@@H]2O[C@H](CO)[C@@H](O)[C@H](O)[C@H]2O)cc(O)c2c1O[C@H](c1ccc(O)cc1)[C@@H](O)C2=O | 34.6 |  | 
CC[C@H](CC[C@@H](C)[C@H]1CC[C@H]2[C@@H]3CC=C4C[C@@H](O)CC[C@]4(C)[C@H]3CC[C@]12C)C(C)C |  | 14.3 | 
O=c1c(O[C@@H]2O[C@H](CO)[C@@H](O)[C@H](O)[C@H]2O)c(-c2ccc(O)cc2)oc2cc(O)cc(O)c12 | 5.7 |  | 
VITAMIN E |  |  | 8.3
CC(C)(O)CCc1c(O[C@@H]2O[C@H](CO)[C@@H](O)[C@H](O)[C@H]2O)cc(O)c2c(=O)c(O)c(-c3ccc(O)cc3)oc12 [AMURENSIN] |  | 15.4 | 88.3
